In ChEMBL document CHEMBL1134785, “Synthesis and biological evaluation of prostaglandin-F alkylphosphinic acid derivatives as bone anabolic agents for the treatment of osteoporosis” (J Med Chem, 2001):
pIC50: −log10 of the molar value.

Key:
Rattus norvegicus [1] = assay: Mineralizing surface/bone surface(%) measured Histomorphometrically after a dose of 3000 ug/kg in proximal tibial metaphysis; assay type: functional
In short: (§1)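 Ovariectomized six-month-old rats, 6-8 per group, were dosed subcutaneously once daily at 0.01–3.0 mg/kg for 60 days, starting 60 days after surgery. Vehicle was acetate-buffered saline, methylcellulose and polyoxyethylenesorbitan monooleate. Labels were xylenol orange 90 mg/kg pretreatment and calcein 10 mg/kg at 14 and 4 days before necropsy. Histomorphometry covered the proximal tibial metaphysis, 1–4 mm distal to the growth plate–metaphyseal junction. ANOVA/LSD versus vehicle.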

Rattus norvegicus [2] = assay: Marrow area (mm) measured Histomorphometrically after a dose of 30 ug/kg in tibial diaphysis; assay type: functional
In short: (§2)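 Six-month-old rats, bilaterally ovariectomized, 6-8 per group, on natural chow. After 60 days they received once-daily subcutaneous dosing for 60 days at 0.01–3.0 mg/kg. Vehicle was acetate-buffered saline with methylcellulose and polyoxyethylenesorbitan monooleate. Labels were xylenol orange 90 mg/kg before treatment and calcein 10 mg/kg 14 and 4 days before sacrifice. Tibial histomorphometry was read under fluorescent light, with ANOVA/LSD versus vehicle.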

Rattus norvegicus [3] = assay: Trabecular thickness […] measured Histomorphometrically after a dose of 1000 ug/kg in proximal tibial metaphysis; assay type: functional, Trabecula
In short: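 Six-month-old rats were ovariectomized, and 60 days later daily subcutaneous dosing began for 60 days, with vehicle of acetate-buffered saline, methylcellulose and polysorbate. Xylenol orange (90 mg/kg) labelled bone pre-treatment and calcein (10 mg/kg) 14 and 4 days pre-sacrifice. Histomorphometry covered the proximal tibial metaphysis 1-4 mm distal to the growth plate-metaphyseal junction. Groups were 6-8 rats, compared by ANOVA/LSD vs vehicle.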

Rattus norvegicus [4] = assay: Periosteal mineral apposition rate ([…]) measured Histomorphometrically after a dose of 30 ug/kg in tibial diaphysis; assay type: functional; in short: as §2
[5] = molecular target: Prostaglandin E2 receptor EP2 subtype (Homo sapiens, UniProt P43116); assay: In vitro binding at EP2 human prostaglandin receptor
Prostaglandin E2 receptor EP2 subtype, sequence (P43116 whole entry): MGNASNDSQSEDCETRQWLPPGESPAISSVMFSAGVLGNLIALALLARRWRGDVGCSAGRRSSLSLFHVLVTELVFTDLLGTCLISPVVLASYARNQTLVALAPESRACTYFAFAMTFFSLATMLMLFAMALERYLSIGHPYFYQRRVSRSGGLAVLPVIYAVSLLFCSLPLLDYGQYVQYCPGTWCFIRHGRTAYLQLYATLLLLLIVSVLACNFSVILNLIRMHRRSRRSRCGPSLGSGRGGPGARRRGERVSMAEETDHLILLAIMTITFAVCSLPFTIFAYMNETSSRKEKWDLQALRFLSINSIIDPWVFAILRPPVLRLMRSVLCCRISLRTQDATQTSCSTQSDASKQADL
In short: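 Receptors stably expressed in CHO cells, collected 4-5 days after seeding. Membranes made by lysis (Tris, EDTA, protease inhibitors) and 100000g pellet, then resuspended at 1 mg protein/mL in TME. Radioligands at 5 nM: [3H]PGE2 for EP2/EP3/EP4, [3H]Iloprost for IP, [3H]SQ-29548 for TP. Competition binding with filtration and counting.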

Rattus norvegicus [6] = assay: Bone Volume /Tissue Volume (%)measured using micro Computed Tomography(CT) after a dose of 30 ug/kg in Vertebral Bone; assay type: functional; settings: at 30 µg/kg
Rattus norvegicus [7] = assay: Directly measured thickness(um) using micro Computed Tomography(CT) after a dose of 10 ug/kg in Vertebral Bone; assay type: functional
In short: (§3)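 Micro-CT of the fifth lumbar vertebra, measuring cancellous bone volume and architecture. Rats were 6 months old, OVX 60 days before treatment, then dosed daily for 60 days. Test-agent doses were 10–3000 µg/kg, given as a once-daily subcutaneous injection; 6 mg/kg/day was given to the positive-control group. Groups were compared with vehicle by ANOVA plus LSD test.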

Rattus norvegicus [8] = assay: Bone Volume /Tissue Volume (%)measured Histomorphometrically after a dose of 3000 ug/kg in proximal tibial metaphysis; assay type: functional; settings: at 3000 µg/kg
Rattus norvegicus [9] = assay: Marrow area (mm) measured Histomorphometrically after a dose of 300 ug/kg in tibial diaphysis; assay type: functional; in short: as §2
Rattus norvegicus [10] = assay: connectivity density (mm-3) using micro Computed Tomography(CT) after a does of 30 ug/kg in Vertebral Bone; assay type: functional
In short: (§4)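 Rats were ovariectomized at 6 months of age and, after 60 days, dosed subcutaneously once daily for 60 days, with vehicle of acetate-buffered saline, methylcellulose and polysorbate. At necropsy the fifth lumbar vertebra was scanned by micro-CT to obtain cancellous architecture. Groups were 6-8 rats; results were compared to vehicle by ANOVA with least significant difference test.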

Rattus norvegicus [11] = assay: Derived trabecular thickness (um) measured using micro Computed Tomography(CT) after a dose of 10 ug/kg in Vertebral Bone; assay type: functional, Trabecula; in short: as §3
Rattus norvegicus [12] = assay: Tissue area (mm) measured Histomorphometrically after a dose of 10 ug/kg in tibial diaphysis; assay type: functional
In short: (§5)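 Rats on natural chow (1.46% Ca) were bilaterally ovariectomized at 6 months and left untreated for 60 days. They then received once-daily subcutaneous doses for 60 days, with vehicle of acetate-buffered saline, methylcellulose and polysorbate. Xylenol orange (90 mg/kg) was given before treatment and calcein (10 mg/kg) 14 and 4 days before sacrifice. Tibiae were analysed by fluorescent histomorphometry, 6-8 rats/group, ANOVA/LSD vs vehicle.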

Rattus norvegicus [13] = assay: Mineralizing surface/bone surface(%) measured Histomorphometrically after a dose of 10 ug/kg in proximal tibial metaphysis; assay type: functional; in short: as §1
Rattus norvegicus [14] = assay: connectivity density (mm-3) using micro Computed Tomography(CT) after a does of 1000 ug/kg in Vertebral Bone; assay type: functional; in short: as §4
Rattus norvegicus [15] = assay: Endosteal mineralizing surface Histomorphometrically after a dose of 100 ug/kg in tibial diaphysis; assay type: functional; in short: as §2
Rattus norvegicus [16] = assay: Directly measured thickness(um) using micro Computed Tomography(CT) after a dose of 30 ug/kg in Vertebral Bone; assay type: functional; in short: as §3
Rattus norvegicus [17] = assay: connectivity density (mm-3) using micro Computed Tomography(CT) after a does of 3000 ug/kg in Vertebral Bone; assay type: functional; in short: as §4
Rattus norvegicus [18] = assay: Periosteal mineralizing surface (%) measured Histomorphometrically after a dose of 10 ug/kg in tibial diaphysis; assay type: functional; in short: as §5
Rattus norvegicus [19] = assay: Mineral apposition rate ([…])bone measured Histomorphometrically after a dose of 300 ug/kg in tibial diaphysis; assay type: functional; in short: as §2
Rattus norvegicus [20] = assay: Bone Volume /Tissue Volume (%)measured using micro Computed Tomography(CT) after a dose of 300 ug/kg in Vertebral Bone; assay type: functional; settings: at 300 µg/kg
Rattus norvegicus [21] = assay: Mineral apposition rate ([…])bone measured Histomorphometrically after a dose of 10 ug/kg in proximal tibial metaphysis; assay type: functional; in short: as §1
Rattus norvegicus [22] = assay: Mineral apposition rate ([…])bone Histomorphometrically after a dose of 30 ug/kg in proximal tibial metaphysis; assay type: functional; in short: as §1
Rattus norvegicus [23] = assay: Mineral apposition rate ([…])bone measured Histomorphometrically after a dose of 30 ug/kg in tibial diaphysis; assay type: functional; in short: as §2
Rattus norvegicus [24] = assay: Bone Volume /Tissue Volume (%)measured using micro Computed Tomography(CT) after a dose of 10 ug/kg in Vertebral Bone; assay type: functional; settings: at 10 µg/kg
Rattus norvegicus [25] = assay: connectivity density (mm-3) using micro Computed Tomography(CT) after a does of 10 ug/kg in Vertebral Bone; assay type: functional; in short: as §4
Rattus norvegicus [26] = assay: Bone Volume /Tissue Volume (%)measured Histomorphometrically after a dose of 30 ug/kg in proximal tibial metaphysis; assay type: functional; settings: at 30 µg/kg
Rattus norvegicus [27] = assay: Mineral apposition rate ([…])bone measured Histomorphometrically after a dose of 10 ug/kg in tibial diaphysis; assay type: functional; in short: as §2
Rattus norvegicus [28] = assay: Periosteal mineral apposition rate ([…]) measured Histomorphometrically after a dose of 10 ug/kg in tibial diaphysis; assay type: functional; in short: as §2
Rattus norvegicus [29] = assay: Endosteal eroded surface(%) measured Histomorphometrically after a dose of 1000 ug/kg in tibial diaphysis; assay type: functional
In short: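 Tibial histomorphometry in 6-month-old rats, OVX 60 days before treatment, then daily injection for 60 days. Vehicle was acetate-buffered saline with methylcellulose and polyoxyethylenesorbitan monooleate. Rats received xylenol orange 90 mg/kg before treatment and calcein 10 mg/kg at 14 and 4 days pre-sacrifice. Rats were killed by cardiac puncture under ketamine/xylazine. Groups were compared with vehicle by ANOVA plus LSD test.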

Rattus norvegicus [30] = assay: Mineral apposition rate ([…])bone measured Histomorphometrically after a dose of 300 ug/kg in proximal tibial metaphysis; assay type: functional; in short: as §1

CP(=O)(O)CCC/C=C\C[C@@H]1[C@@H](/C=C/[C@@H](O)COc2ccccc2)[C@H](O)C[C@@H]1O
Activity (Rattus norvegicus [1]): 23.66% | Marrow area (Rattus norvegicus [2]): 0.87 mm² | Trabecular thickness (Rattus norvegicus [3]): 56.7 µm | Periosteal mineral apposition rate (Rattus norvegicus [4]): 0.31 µm/day | pIC50 [5]: < 5.00 | Activity (Rattus norvegicus [6]): 34.58% | Directly measured thickness (Rattus norvegicus [7]): 118 µm | Activity (Rattus norvegicus [8]): 8.51% | Marrow area (Rattus norvegicus [9]): 0.89 mm | Connectivity density (Rattus norvegicus [10]): 59.2 mm**-3 | Derived trabecular thickness (Rattus norvegicus [11]): 73 µm | Tissue area (Rattus norvegicus [12]): 5.09 mm | Activity (Rattus norvegicus [13]): 28.37% | Connectivity density (Rattus norvegicus [14]): 59.66 mm**-3 | Endosteal mineralizing surface (Rattus norvegicus [15]): 22.28% | Directly measured thickness (Rattus norvegicus [16]): 126 µm | Connectivity density (Rattus norvegicus [17]): 55.9 mm**-3 | Periosteal mineralizing surface (Rattus norvegicus [18]): 25.86% | Mineral apposition rate (Rattus norvegicus [19]): 0.53 µm/day | Activity (Rattus norvegicus [20]): 38.61% | Mineral apposition rate (Rattus norvegicus [21]): 0.99 µm/day | Mineral apposition rate (Rattus norvegicus [22]): 1.09 µm/day | Mineral apposition rate (Rattus norvegicus [23]): 0.88 µm/day | Activity (Rattus norvegicus [24]): 31.04% | Connectivity density (Rattus norvegicus [25]): 60.28 mm**-3 | Activity (Rattus norvegicus [26]): 3.63% | Mineral apposition rate (Rattus norvegicus [27]): 0.71 µm/day | Periosteal mineral apposition rate (Rattus norvegicus [28]): 0.49 µm day-1 | Endosteal eroded surface (Rattus norvegicus [29]): 2.74% | Mineral apposition rate (Rattus norvegicus [30]): 0.98 µm/day
